Source: PMC7032160 (Asian Journal of Pharmaceutical Sciences, 2017)
Where two headings read alike, the source gives them in different places.

Legend:
[1] = Pharmacokinetic study in rats after oral administration of JDR or gemcitabine; type: in vivo; settings: male, Wistar, rat, plasma, 50 mg/kg
Procedure, shortened: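 Twelve male Wistar rats (180–220 g) were fasted 12 h and randomized into two groups (n = 6). Each received one oral dose: prodrug at gemcitabine-equivalent 50 mg/kg or parent drug 50 mg/kg. Blood was drawn at 0.083–48 h (prodrug) or 0.25–24 h (parent) into heparinized THU-treated tubes and spun 3000 × g 15 min; plasma was kept at −80 °C. Analysis was UPLC–MS/MS MRM, with noncompartmental parameters.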

[2] = type: in vitro ADME, rat; settings: for Concentration founded: n = 3
Procedure, shortened: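 QC samples (n = 3) were spiked into THU-pretreated rat plasma at low, mid and high levels: 15, 125, 3200 ng/ml prodrug and 12, 125, 3200 ng/ml parent drug. 50 µl plasma was protein-precipitated with methanol plus didanosine IS and centrifuged. Extracts were held in the autosampler at 10 °C for 8 h before UPLC–MS/MS. Read-outs were found concentration and relative error.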

## Nc1ccn([C@@H]2O[C@H](CO)[C@@H](O)C2(F)F)c(=O)n1 [Gemcitabine]
[1]
  Cmax: 1.18 ± 0.0471 µg/mL
  Tmax: 1.5 ± 0.9 h
  half-life: 2.61 ± 1.1 h
[2]; autosampler rack at 10 °C for 8 h, High QC
  RE%: −6.4%
[2]; autosampler rack at 10 °C for 8 h, Low QC
  RE%: 0.9%
[2]; autosampler rack at 10 °C for 8 h, Mid QC
  RE%: 9.1%
[2]; rat plasma, bench-top (20 °C for 1 h), High QC
  RE%: −8.9%
[2]; rat plasma, bench-top (20 °C for 1 h), High QC (added 3200.00 ng/ml)
  Concentration founded: 2.91515 ± 0.0957 µg/mL
[2]; rat plasma, bench-top (20 °C for 1 h), Low QC
  RE%: −4.8%
[2]; rat plasma, bench-top (20 °C for 1 h), Mid QC
  RE%: 7.8%
[2]; rat plasma, bench-top (20 °C for 1 h), Mid QC (added 125.00 ng/ml)
  Concentration founded: 0.13478 ± 0.0016 µg/mL
[2]; rat plasma, freezing at -80 °C for 2 months, High QC
  RE%: −0.1%
[2]; rat plasma, freezing at -80 °C for 2 months, Low QC
  RE%: −2.1%
[2]; rat plasma, freezing at -80 °C for 2 months, Mid QC
  RE%: 4.3%
[2]; rat plasma, freezing at -80 °C for 2 months, Mid QC (added 125.00 ng/ml)
  Concentration founded: 0.13038 ± 0.0106 µg/mL
[2]; rat plasma, three freeze/thaw cycles (-80 to 20 °C), High QC
  RE%: −7.3%
[2]; rat plasma, three freeze/thaw cycles (-80 to 20 °C), Low QC
  RE%: −2.0%
[2]; rat plasma, three freeze/thaw cycles (-80 to 20 °C), Mid QC
  RE%: 7.4%
